pIC50: −log10 of the molar value.
Experiments:
[1] = Cytotoxicity against human leukemia stem/progenitor cells assessed as viable CD34+ cells at 0.5 uM after 18 hrs by annexin-V labeling-based flow cytometry; assay type: functional, CD34+ cell
Summary of the method: (§1)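 Primary leukemia cells from AML patient blood were treated for 18 h in serum-free IMDM, then stained with CD34-APC and CD38-PECy7 for 30 min. After washing in cold PBS, cells were labelled with Annexin-V–FITC/PI for 15 min at room temperature and read by flow cytometry. Viability of total and CD34⁺ cells was normalized to untreated controls (mean, SD).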

HL-60 = assay: Cytotoxicity against human HL60 cells after 18 hrs by annexin-V labeling-based flow cytometry; assay type: functional, cell-based; conditions: HL-60, 18 h
[2] = Cytotoxicity against human HL60/A cells after 18 hrs by annexin-V labeling-based flow cytometry; assay type: functional, cell-based
[3] = Cytotoxicity against human leukemia stem/progenitor cells assessed as viable CD34+ cells at 0.1 uM after 18 hrs by annexin-V labeling-based flow cytometry; assay type: functional, CD34+ cell; summary of the method: as §1
[4] = Cytotoxicity against human leukemia stem/progenitor cells assessed as cell viability at 0.5 uM after 18 hrs by annexin-V labeling-based flow cytometry; assay type: functional; conditions: read-out: Activity; summary of the method: as §1
[5] = Reduction in colony forming units of leukemia stem/progenitor cells at 0.05 uM after 15 to 20 days; assay type: functional, Homo sapiens
Summary of the method: (§2)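 Mononuclear cells from AML patient […] were exposed to drug for 18 h in serum-free IMDM, then plated in triplicate in M3434 methylcellulose. Total colonies (CFC-Mix, CFC-GM, CFC-G, CFC-M, BFU-E) were scored by morphology after 15−20 days.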

[6] = Reduction in colony forming units of leukemia stem/progenitor cells at 0.1 uM after 15 to 20 days; assay type: functional, Homo sapiens; summary of the method: as §2
[7] = Antitumor activity against human leukemia stem/progenitor cells xenografted in NOD/SCID mouse assessed as survival time at 1 mg/kg, iv administered every other day total of four doses starting from 8 weeks post grafting (reference value: 43 days)
[8] = Cytotoxicity against human leukemia stem/progenitor cells assessed as cell viability at 0.1 uM after 18 hrs by annexin-V labeling-based flow cytometry; assay type: functional; conditions: in the assay text read “leukemia cells” for “leukemia stem/progenitor cells”, read-out: Activity; summary of the method: as §1
[9] = Drug degradation in HEPES buffer at pH 7.4 assessed as release of PTL; assay type: physicochemical
Summary of the method: (§3)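 A 20 μL aliquot of prodrug solution was added to 980 μL HEPES buffer (pH 7.4, or below 5.0) and incubated at 37 °C. Samples were withdrawn over time, and prodrug and released parent were quantified by HPLC (mean, SD, n = 4).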

[10] = Drug degradation in HEPES buffer at pH <5 assessed as release of PTL; assay type: physicochemical; summary of the method: as §3
Plasma = assay: Drug metabolism in mouse plasma assessed as release of PTL; assay type: ADME, cell-free
Summary of the method: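 A 20 μL aliquot of prodrug solution was added to 980 μL blank mouse plasma and incubated at 37 °C. Prodrug and released parent drug concentrations were measured over time by HPLC (mean, SD, n = 4).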

[11] = Antitumor activity against mixed-lineage human leukemia cells xenografted in NOD/SCID mouse assessed as reduction of CD45+CD33+ cells in bone marrow at 100 mg/kg, po qd administered every other day total of seven doses starting from 8 weeks post grafting measured on day 35 (reference value: 9.8 %); assay type: functional, Leukemia cell; design: scale not given: the % may be the effect or the level left
[12] = Drug degradation in mouse plasma assessed as release of PTL up to 2.5 hrs; conditions: pH 7.4
[13] = Antitumor activity against human leukemia stem/progenitor cells xenografted in NOD/SCID mouse assessed as survival time at 100 mg/kg, po qd administered every other day total of seven doses starting from 8 weeks post grafting (reference value: 43 days); assay type: functional
Summary of the method: (§4)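 NOD/SCID mice were sublethally irradiated (280cGay), then 6−10 h later given primary AML M5 patient cells via tail vein in PBS. From 8 weeks postinoculation, aqueous solution was given orally at 100 mg/kg every other day for seven doses. Survival was followed, Kaplan−Meier, n = 6 per treated group and n = 7 untreated controls. Survivors at day 85 had bone marrow analysed for human CD45⁺CD33⁺ cells.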

[14] = Antitumor activity against human leukemia stem/progenitor cells xenografted in NOD/SCID mouse assessed as reduction of CD45+CD33+ cells in bone marrow at 100 mg/kg, po qd administered every other day total of seven doses starting from 8 weeks post grafting measured on day 85; assay type: functional; design: scale not given: the % may be the effect or the level left
Summary of the method: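 NOD/SCID mice, sublethally irradiated (280cGay), received primary AML M5 patient cells via tail vein in PBS 6−10 h later. From 8 weeks after engraftment, aqueous drug was given orally every other day for seven doses. Surviving mice were sacrificed on day 85 post-inoculation, and human CD45⁺CD33⁺ cells in bone marrow were measured by flow cytometry.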

[15] = Antitumor activity against mixed-lineage human leukemia cells xenografted in NOD/SCID mouse assessed as inhibition of cancer cell engrafting at 100 mg/kg, po qd administered every other day total of seven doses starting from 8 weeks post grafting measured on day 35; assay type: functional
[16] = Antitumor activity against human leukemia stem/progenitor cells xenografted in NOD/SCID mouse assessed as survival rate at 100 mg/kg, po qd administered every other day total of seven doses starting from 8 weeks post grafting measured on day 85; assay type: functional; summary of the method: as §4

| SMILES | Activity [1] [%] | pIC50 (HL-60) | pIC50 [2] | Activity [3] [%] | viability at 0.5 µM [4] [%] | CFU [5] | CFU [6] | Survival [7] [days] | viability at 0.1 µM [8] [%] | Drug degradation [9] | Drug degradation [10] | Drug metabolism (Plasma) | Activity [11] [%] | Drug degradation [12] [µg/mL] | Survival [13] [days] | Activity [14] [%] | inhibition in vivo at 100 mg/kg [15] [%] | survival at 100 mg/kg [16] [%] |
| --- | --- | --- | --- | --- | --- | --- | --- | --- | --- | --- | --- | --- | --- | --- | --- | --- | --- | --- |
| COc1cccc2c1C(=O)c1c(O)c3c(c(O)c1C2=O)C[C@@](O)(C(=O)CO)C[C@@H]3O[C@H]1C[C@H](N)[C@H](O)[C@H](C)O1 [DOXORUBICIN] | 49.1 | 7.30 | 5.17 | 115 | 49.1 | 165 | 170 | 22 | 37.6 | – | – | – | – | – | – | – | – | – |
| C/C1=C\CC[C@@]2(C)O[C@@H]2[C@H]2OC(=O)[C@@H](CN(C)C)[C@@H]2CC1.O=C(O)/C=C/C(=O)O [(DIMETHYLAMINO)PARTHENOLIDE FUMARIC ACID SALT] | – | – | – | – | – | – | – | – | – | Active | Not Active | Active | 5.7 | 0.1 | 66 | 35 | 42 | 17 |

— ChEMBL document CHEMBL2202986, “Guaianolide sesquiterpene lactones, a source to discover agents that selectively inhibit acute myelogenous leukemia stem and progenitor cells” (J Med Chem, 2012)
